Laboratory results taken from ChEMBL document CHEMBL3774311, “Synthesis and in vitro antitumour activity of tiazofurin analogues with nitrogen functionalities at the C-2' position” (Eur J Med Chem, 2016).

Tests used:
K562 [1] = assay: Induction of cell cycle arrest in human K562 cells assessed as accumulation at S phase after 24 hrs by propidium iodide staining-based flow cytometry (reference value: 48.38%); assay type: functional
Method in brief: (§1)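 Exponentially growing K562 cells treated 24 or 72 h; cells stained with propidium iodide and cell-cycle distribution (sub-G1, G0/G1, S, G2/M, %) measured by flow cytometry; untreated cells as control.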

K562 [2] = assay: Induction of apoptosis in human K562 cells assessed as necrotic cells after 24 hrs by annexin V-FITC/propidium iodide staining based flow cytometry (reference value: 1.50%); assay type: functional
Method in brief: (§2)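 K562 cells treated 24 or 72 h, double-stained with Annexin V-FITC/PI and analysed by flow cytometry to give percentages of live, apoptotic and necrotic cells; apoptotic and necrotic responses expressed as specific apoptosis or specific necrosis (%).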

K562 [3] = assay: Induction of apoptosis in human K562 cells assessed as late apoptotic cells after 72 hrs by annexin V-FITC/propidium iodide staining based flow cytometry (reference value: 5.24%); assay type: functional; method in brief: as §2
K562 [4] = assay: Induction of apoptosis in human K562 cells assessed as Bcl2 protein level after 24 hrs by Western blotting method (reference value: 22.81%); assay type: functional
K562 [5] = assay: Induction of specific apoptosis in human K562 cells after 72 hrs by annexin V-FITC/propidium iodide staining based flow cytometry; assay type: functional; set-up: concentration or dose not given beside the values; method in brief: as §2
K562 [6] = assay: Induction of apoptosis in human K562 cells assessed as cleaved PARP level after 72 hrs by Western blotting method (reference value: 18.36%); assay type: functional
K562 [7] = assay: Induction of apoptosis in human K562 cells assessed as necrotic cells after 72 hrs by annexin V-FITC/propidium iodide staining based flow cytometry (reference value: 7.23%); assay type: functional; method in brief: as §2
K562 [8] = assay: Induction of apoptosis in human K562 cells assessed as caspase 3 level after 24 hrs by Western blotting method (reference value: 42.77%); assay type: functional
K562 [9] = assay: Induction of apoptosis in human K562 cells assessed as early apoptotic cells after 72 hrs by annexin V-FITC/propidium iodide staining based flow cytometry (reference value: 3.22%); assay type: functional; method in brief: as §2
MRC5 = assay: Cytotoxicity against human MRC5 cells after 72 hrs by MTT assay; assay type: cell-based; conditions: MRC5, 72 h
Method in brief: (§3)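 Human tumour lines and MRC-5 foetal lung fibroblasts (normal-cell comparator) exposed to compounds for 72 h; viability read by standard MTT assay. IC50 taken as concentration inhibiting growth by 50% versus untreated control; means of three independent experiments, coefficients of variation under 10%.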

K562 [10] = assay: Induction of specific necrosis in human K562 cells after 24 hrs by annexin V-FITC/propidium iodide staining based flow cytometry; assay type: functional; set-up: concentration or dose not given beside the values; method in brief: as §2
K562 [11] = assay: Induction of cell cycle arrest in human K562 cells assessed as accumulation at G0/G1 phase after 24 hrs by propidium iodide staining-based flow cytometry (reference value: 36.28%); assay type: functional; method in brief: as §1
K562 [12] = assay: Induction of apoptosis in human K562 cells assessed as Bax protein level after 24 hrs by Western blotting method (reference value: 16.13%); assay type: functional
K562 [13] = assay: Induction of apoptosis in human K562 cells assessed as caspase 3 level after 72 hrs by Western blotting method (reference value: 17.05%); assay type: functional
K562 [14] = assay: Induction of apoptosis in human K562 cells assessed as living cells after 24 hrs by annexin V-FITC/propidium iodide staining based flow cytometry (reference value: 85.85%); assay type: functional; method in brief: as §2
K562 [15] = assay: Induction of apoptosis in human K562 cells assessed as Bax protein level after 72 hrs by Western blotting method (reference value: 32.81%); assay type: functional
[16] = Antiproliferative activity against human HL60 cells after 72 hrs by MTT assay; assay type: functional, cell-based, HL-60; conditions: Homo sapiens, HL-60, 72 h; method in brief: as §3
K562 [17] = assay: Induction of apoptosis in human K562 cells assessed as living cells after 72 hrs by annexin V-FITC/propidium iodide staining based flow cytometry (reference value: 84.31%); assay type: functional; method in brief: as §2
K562 [18] = assay: Induction of apoptosis in human K562 cells assessed as late apoptotic cells after 24 hrs by annexin V-FITC/propidium iodide staining based flow cytometry (reference value: 4.58%); assay type: functional; method in brief: as §2
MCF7 = assay: Antiproliferative activity against human MCF7 cells after 72 hrs by MTT assay; assay type: functional, cell-based; conditions: MCF7, 72 h; method in brief: as §3
K562 [19] = assay: Induction of cell cycle arrest in human K562 cells assessed as accumulation at G0/G1 phase after 72 hrs by propidium iodide staining-based flow cytometry (reference value: 45.92%); assay type: functional; method in brief: as §1
K562 [20] = assay: Induction of cell cycle arrest in human K562 cells assessed as accumulation at S phase after 72 hrs by propidium iodide staining-based flow cytometry (reference value: 35.73%); assay type: functional; method in brief: as §1
K562 [21] = assay: Induction of specific apoptosis in human K562 cells after 24 hrs by annexin V-FITC/propidium iodide staining based flow cytometry; assay type: functional; set-up: concentration or dose not given beside the values; method in brief: as §2
K562 [22] = assay: Antiproliferative activity against human K562 cells after 72 hrs by MTT assay; assay type: functional, cell-based; conditions: Homo sapiens, K562, 72 h; method in brief: as §3
HT-29 = assay: Antiproliferative activity against human HT-29 cells after 72 hrs by MTT assay; assay type: functional, cell-based; conditions: HT-29, 72 h; method in brief: as §3
K562 [23] = assay: Induction of apoptosis in human K562 cells assessed as Bcl2 protein level after 72 hrs by Western blotting method (reference value: 7.90%); assay type: functional
K562 [24] = assay: Induction of specific necrosis in human K562 cells after 72 hrs by annexin V-FITC/propidium iodide staining based flow cytometry; assay type: functional; set-up: concentration or dose not given beside the values; method in brief: as §2
HeLa = assay: Antiproliferative activity against human HeLa cells after 72 hrs by MTT assay; assay type: functional, cell-based; conditions: Homo sapiens, HeLa, 72 h; method in brief: as §3
K562 [25] = assay: Induction of cell cycle arrest in human K562 cells assessed as accumulation at G2/M phase after 72 hrs by propidium iodide staining-based flow cytometry (reference value: 15.31%); assay type: functional; method in brief: as §1
K562 [26] = assay: Induction of cell cycle arrest in human K562 cells assessed as accumulation at Sub-G1 phase after 24 hrs by propidium iodide staining-based flow cytometry (reference value: 1.05%); assay type: functional; method in brief: as §1
K562 [27] = assay: Induction of apoptosis in human K562 cells assessed as cleaved PARP level after 24 hrs by Western blotting method (reference value: 36.17%); assay type: functional
K562 [28] = assay: Induction of apoptosis in human K562 cells assessed as early apoptotic cells after 24 hrs by annexin V-FITC/propidium iodide staining based flow cytometry (reference value: 8.09%); assay type: functional; method in brief: as §2
K562 [29] = assay: Induction of cell cycle arrest in human K562 cells assessed as accumulation at Sub-G1 phase after 72 hrs by propidium iodide staining-based flow cytometry (reference value: 3.04%); assay type: functional; method in brief: as §1
Jurkat = assay: Antiproliferative activity against human Jurkat cells after 72 hrs by MTT assay; assay type: functional, cell-based; method in brief: as §3
Raji = assay: Antiproliferative activity against human Raji cells after 72 hrs by MTT assay; assay type: functional, cell-based; conditions: Homo sapiens, Raji, 72 h; method in brief: as §3
K562 [30] = assay: Induction of cell cycle arrest in human K562 cells assessed as accumulation at G2/M phase after 24 hrs by propidium iodide staining-based flow cytometry (reference value: 14.29%); assay type: functional; method in brief: as §1
[31] = Antiproliferative activity against human HL60 cells after 24 hrs; assay type: functional, cell-based; conditions: HL-60, 24 h

Structure (SMILES) | Activity (K562 [1]) | Activity (K562 [2]) | Activity (K562 [3]) | Activity (K562 [4]) | Activity (K562 [5]) | Activity (K562 [6]) | Activity (K562 [7]) | Activity (K562 [8]) | Activity (K562 [9]) | IC50 (MRC5) | Activity (K562 [10]) | Activity (K562 [11]) | Activity (K562 [12]) | Activity (K562 [13]) | Activity (K562 [14]) | Activity (K562 [15]) | IC50 [16] | Activity (K562 [17]) | Activity (K562 [18]) | IC50 (MCF7) | also measured
CC(=O)N[C@@H]1[C@H](O)[C@@H](CO)O[C@H]1c1nc(C(N)=O)cs1 | 45.03% | 7.39% | 62.01% | 63.4% | 43.6% | 33.66% | 25.03% | 90.45% | 5.93% | 5.26 µM | 5.88% | 43.07% | 18.43% | 93.75% | 75.11% | 98.81% | > 100 µM | 7.05% | 12.48% | 3.92 µM | Activity (K562 [19]): 48.09%; Activity (K562 [20]): 31.42%; Activity (K562 [21]): 12.6%; IC50 (K562 [22]): > 100 µM; IC50 (HT-29): > 100 µM; Activity (K562 [23]): 37.09%; Activity (K562 [24]): 24.55%; IC50 (HeLa): > 100 µM; Activity (K562 [25]): 9.32%; Activity (K562 [26]): 3.71%; Activity (K562 [27]): 95.59%; Activity (K562 [28]): 5.03%; Activity (K562 [29]): 11.17%; IC50 (Jurkat): > 100 µM; IC50 (Raji): 14.7 µM; Activity (K562 [30]): 8.21%
NC(=O)c1csc([C@@H]2O[C@H](CO)[C@@H](O)[C@H]2NC(=O)c2ccccc2)n1 | 49.13% | 13.22% | 80.99% | 64.31% | 50.41% | 63.83% | 7.35% | 93.34% | 7.94% | 0.05 µM | 11.71% | 39.08% | 30.99% | 27.61% | 53.81% | 95.1% | 20.4 µM | 3.74% | 26.45% | 19.9 µM | IC50 [31]: 0.12 µM; Activity (K562 [19]): 44.1%; Activity (K562 [20]): 34.11%; Activity (K562 [21]): 29%; IC50 (K562 [22]): 0.02 µM; IC50 (HT-29): 0.02 µM; Activity (K562 [23]): 15.94%; Activity (K562 [24]): 6.86%; IC50 (HeLa): > 100 µM; Activity (K562 [25]): 10.5%; Activity (K562 [26]): 6.12%; Activity (K562 [27]): 57.9%; Activity (K562 [28]): 6.54%; Activity (K562 [29]): 11.29%; IC50 (Jurkat): 0.03 µM; IC50 (Raji): 0.01 µM; Activity (K562 [30]): 5.67%
